# In ChEMBL document CHEMBL1137220, “2-(2-(dimethylaminomethyl)phenoxy)-5-iodophenylamine: an improved serotonin transporter imaging agent” (J Med Chem, 2004):
# Legend:
# [1] = Distribution ratio in striatum and cerebellum was determined after 6 hrs of intravenous administration of the compound; [125I]- is used as radioactive isotope; type: ADME, tissue-based; details: rat
# Method in brief: (§1)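 Rats, three per group, given 10 μCi tracer in 0.2 mL saline into the femoral vein under ether anesthesia, then killed by cardiac excision at the stated time. Brain regions were dissected, weighed and counted. Percent dose/g was calculated against a 1% diluted aliquot of the injected dose. The ratio is (region − cerebellum)/cerebellum on a % dose/g basis, with cerebellum as background.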
# [2] = Regional brain distribution in rat striatum was determined after 24 hours of intravenous administration of the compound; [125I]- is used as radioactive isotope; type: ADME, tissue-based; details: in vivo
# Method in brief: (§2)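 Rats, three per group, injected with 10 μCi tracer in 0.2 mL saline via the femoral vein under ether anesthesia and killed by cardiac excision at the stated time. Cortex (frontal plus occipital), striatum, hippocampus, cerebellum and hypothalamus were dissected, weighed and gamma-counted. Values are % dose/g, calculated by comparison with counts of a 100-fold diluted aliquot of the injected dose.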
# [3] = Regional brain distribution in rat cortex was determined after 30 min of intravenous administration of the compound; [125I]- is used as radioactive isotope; type: ADME; details: in vivo, 0.5 h; method in brief: as §2
# [4] = Regional brain distribution in rat hypothalamus was determined after 240 min of intravenous administration of the compound; [125I]- is used as radioactive isotope; type: ADME, tissue-based; details: in vivo, 4 h; method in brief: as §2
# [5] = Biodistribution in rat skin was determined after 30 min of intravenous administration of the compound; [125I]- is used as radioactive isotope; type: ADME, organism-based, Zone of skin; details: in vivo, 0.5 h
# Method in brief: (§3)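 Rats, three per group, under ether anaesthesia, received 10 μCi of [¹²⁵I]-labelled tracer in 0.2 mL saline into the femoral vein. They were killed by cardiac excision under ether at each time point. Organs were removed, weighed and counted. Percent dose per organ was calculated against counts of a 1% aliquot of the injected dose (100-fold diluted) counted at the same time.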
# [6] = Distribution ratio in hypothalamus and cerebellum was determined after 6 hours of intravenous administration of the compound; [125I]- is used as radioactive isotope; type: ADME, tissue-based; details: rat; method in brief: as §1
# [7] = Biodistribution in rat brain was determined after 11 hours of intravenous administration of the compound; [125I]- is used as radioactive isotope; type: ADME, organism-based; details: in vivo
# Method in brief: (§4)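 Rats under ether anesthesia, three per group, received 10 μCi tracer in 0.2 mL saline into the femoral vein. They were killed by cardiac excision under ether at each time point. Organs were removed, weighed and counted. Percent dose per organ was calculated against a 1%-of-injected-dose standard counted at the same time.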
# [8] = Regional brain distribution in rat hippocampus was determined after 120 min of intravenous administration of the compound; [125I]- is used as radioactive isotope; type: ADME, tissue-based; details: in vivo, 2 h; method in brief: as §2
# [9] = Regional brain distribution in rat cerebellum was determined after 240 min of intravenous administration of the compound; [125I]- is used as radioactive isotope; type: ADME, tissue-based; details: in vivo, 4 h; method in brief: as §2
# [10] = Biodistribution in rat blood was determined after 240 min of intravenous administration of the compound; [125I]- is used as radioactive isotope; type: ADME, organism-based; details: in vivo, 4 h; method in brief: as §4
# [11] = Biodistribution in rat skin was determined after 60 min of intravenous administration of the compound; [125I]- is used as radioactive isotope; type: ADME, organism-based, Zone of skin; details: in vivo, 1 h; method in brief: as §3
# [12] = Biodistribution in rat heart was determined after 240 min of intravenous administration of the compound; [125I]- is used as radioactive isotope; type: ADME, organism-based; details: in vivo, 4 h; method in brief: as §4
# [13] = Biodistribution in rat kidney was determined after 240 min of intravenous administration of the compound; [125I]- is used as radioactive isotope; type: ADME, organism-based; details: in vivo, 4 h; method in brief: as §4
# [14] = Biodistribution in rat lung was determined after 2 min of intravenous administration of the compound; [125I]- is used as radioactive isotope; type: ADME, organism-based; details: in vivo; method in brief: as §4
# [15] = Biodistribution in rat brain was determined after 60 min of intravenous administration of the compound; [125I]- is used as radioactive isotope; type: ADME, organism-based; details: in vivo, 1 h; method in brief: as §4
# [16] = Regional brain distribution in rat hippocampus was determined after 60 min of intravenous administration of the compound; [125I]- is used as radioactive isotope; type: ADME, tissue-based; details: in vivo, 1 h; method in brief: as §2
# [17] = Biodistribution in rat thyroid was determined after 240 min of intravenous administration of the compound; [125I]- is used as radioactive isotope; type: ADME, organism-based, Thyroid gland; details: in vivo, 4 h; method in brief: as §3
# [18] = Biodistribution in rat muscle was determined after 240 min of intravenous administration of the compound; [125I]- is used as radioactive isotope; type: ADME, organism-based, Muscle tissue; details: in vivo, 4 h; method in brief: as §3
# [19] = Biodistribution in rat liver was determined after 6 hours of intravenous administration of the compound; [125I]- is used as radioactive isotope; type: ADME, organism-based; details: in vivo; method in brief: as §4
# [20] = Biodistribution in rat brain was determined after 2 min of intravenous administration of the compound; [125I]- is used as radioactive isotope; type: ADME, organism-based; details: in vivo; method in brief: as §4
# [21] = Biodistribution in rat brain was determined after 24 hours of intravenous administration of the compound; [125I]- is used as radioactive isotope; type: ADME, organism-based; details: in vivo; method in brief: as §4
# [22] = Regional brain distribution in rat striatum was determined after 120 min of intravenous administration of the compound; [125I]- is used as radioactive isotope; type: ADME, tissue-based; details: in vivo, 2 h; method in brief: as §2
# [23] = Distribution ratio in striatum and cerebellum was determined after 30 min of intravenous administration of the compound; [125I]- is used as radioactive isotope; type: ADME, tissue-based; details: rat, 0.5 h; method in brief: as §1
# [24] = Biodistribution in rat kidney was determined after 24 hours of intravenous administration of the compound; [125I]- is used as radioactive isotope; type: ADME, organism-based; details: in vivo; method in brief: as §4
# [25] = Biodistribution in rat spleen was determined after 120 min of intravenous administration of the compound; [125I]- is used as radioactive isotope; type: ADME, organism-based; details: in vivo, 2 h; method in brief: as §3
# [26] = Biodistribution in rat brain was determined after 6 hours of intravenous administration of the compound; [125I]- is used as radioactive isotope; type: ADME, organism-based; details: in vivo; method in brief: as §4
# [27] = Biodistribution in rat kidney was determined after 30 min of intravenous administration of the compound; [125I]- is used as radioactive isotope; type: ADME, organism-based; details: in vivo, 0.5 h; method in brief: as §4
# [28] = Biodistribution in rat blood was determined after 30 min of intravenous administration of the compound; [125I]- is used as radioactive isotope; type: ADME, organism-based; details: in vivo, 0.5 h; method in brief: as §4
# [29] = target: Sodium-dependent dopamine transporter (Homo sapiens, UniProt Q01959); assay: Binding affinity for dopamine transporter expressed in […] cells; type: cell-based
# Method in brief: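 Membranes from confluent pig kidney LLC-PK₁ cells stably expressing the respective transporter, homogenized and pelleted, 30–40 μg protein. Incubated with 0.4 nM [¹²⁵I]IPT or [¹²⁵I]IDAM and 8–10 competitor concentrations (10⁻¹⁰ to 10⁻⁵ M) in 50 mM Tris-HCl pH 7.4, 120 mM NaCl, 0.1% BSA, 1 h at room temperature. Nonspecific binding was defined with 10 μM CFT for IPT and 1 μM IDAM for IDAM. Filtration, gamma counting, nonlinear regression for Ki.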
# [30] = Distribution ratio in cortex and cerebellum was determined after 120 min of intravenous administration of the compound; [125I]- is used as radioactive isotope; type: ADME, tissue-based; details: rat, 2 h
# Method in brief: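 After femoral-vein injection of 10 μCi [¹²⁵I] tracer in 0.2 mL saline under ether anaesthesia (three rats per group), brain regions were dissected, weighed and counted: cortex (frontal plus occipital), hippocampus, hypothalamus and cerebellum. %dose/g was calculated against a diluted injected-dose standard. Ratio = (region − cerebellum)/cerebellum on a %dose/g basis, with cerebellum as the background region.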
# [31] = Biodistribution in rat thyroid was determined after 24 hours of intravenous administration of the compound; [125I]- is used as radioactive isotope; type: ADME, organism-based, Thyroid gland; details: in vivo; method in brief: as §3
# Chain of Sodium-dependent dopamine transporter (Q01959 whole entry): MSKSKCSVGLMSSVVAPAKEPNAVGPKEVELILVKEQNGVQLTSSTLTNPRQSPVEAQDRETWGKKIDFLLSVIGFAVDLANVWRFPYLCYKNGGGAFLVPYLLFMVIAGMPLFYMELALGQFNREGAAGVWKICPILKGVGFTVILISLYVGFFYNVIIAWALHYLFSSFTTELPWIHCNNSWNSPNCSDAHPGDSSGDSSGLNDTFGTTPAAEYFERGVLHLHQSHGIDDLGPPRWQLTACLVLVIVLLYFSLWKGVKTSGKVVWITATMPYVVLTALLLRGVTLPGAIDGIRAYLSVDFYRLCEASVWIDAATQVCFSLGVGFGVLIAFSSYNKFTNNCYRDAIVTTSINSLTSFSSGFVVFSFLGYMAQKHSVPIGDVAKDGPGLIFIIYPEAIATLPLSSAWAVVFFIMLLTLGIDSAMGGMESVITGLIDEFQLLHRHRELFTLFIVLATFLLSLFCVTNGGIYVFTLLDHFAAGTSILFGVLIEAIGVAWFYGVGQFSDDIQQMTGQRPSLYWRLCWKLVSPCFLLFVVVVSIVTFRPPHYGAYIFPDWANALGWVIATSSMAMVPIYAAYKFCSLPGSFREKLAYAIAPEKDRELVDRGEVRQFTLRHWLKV
structure (smiles),measurement,setting,value
CN(C)Cc1ccccc1Oc1ccc(I)cc1N,Dose/g,[1],1.56%
same,Dose/g,[2],0.0039%
same,Dose/g,[3],1.25%
same,Dose/g,[4],0.32%
same,Dose,[5],11.3%
same,Dose/g,[6],2.64%
same,Dose,[7],0.02%
same,Dose/g,[8],0.65%
same,Dose/g,[9],0.06%
same,Dose,[10],3.12%
same,Dose,[11],13.9%
same,Dose,[12],0.08%
same,Dose,[13],0.61%
same,Dose,[14],17.2%
same,Dose,[15],1.74%
same,Dose/g,[16],0.94%
same,Dose,[17],2.34%
same,Dose,[18],6.27%
same,Dose,[19],3.59%
same,Dose,[20],1.77%
same,Dose,[21],0.01%
same,Dose/g,[22],0.72%
same,Dose/g,[23],0.83%
same,Dose,[24],0.17%
same,Dose,[25],0.27%
same,Dose,[26],0.11%
same,Dose,[27],2.67%
same,Dose,[28],4.56%
same,Ki,[29],0.309 µM
same,Dose/g,[30],1.48%
same,Dose,[31],4.61%
